{"source": "ChEMBL document CHEMBL4038284", "about": "“Synthesis of novel quinoline-based 4,5-dihydro-1H-pyrazoles as potential anticancer, antifungal, antibacterial and antiprotozoal agents” (Eur J Med Chem, 2017)", "assay_type_in_all_cases": "functional", "key": {"Staphylococcus aureus [1]": {"tested_on": "Staphylococcus aureus", "experiment": "Bactericidal activity against methicillin-sensitive Staphylococcus aureus ATCC 25923 after 24 hrs by resazurin dye based microdilution assay", "settings": "ATCC 25923, 24 h"}, "Staphylococcus aureus [2]": {"tested_on": "Staphylococcus aureus", "experiment": "Bactericidal activity against methicillin-resistant Staphylococcus aureus ATCC 43300 after 24 hrs by resazurin dye based microdilution assay", "settings": "ATCC 43300, 24 h", "in_short": "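3 µL of each dilution with no visible growth was plated onto trypticase agar. Gentamicin as control. Duplicate, replicated at least three times.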"}, "Staphylococcus aureus [3]": {"tested_on": "Staphylococcus aureus", "experiment": "Bactericidal activity against vancomycin-intermediate Staphylococcus aureus after 24 hrs by resazurin dye based microdilution assay"}, "Escherichia coli": {"tested_on": "Escherichia coli", "experiment": "Bactericidal activity against Escherichia coli ATCC 25922 after 24 hrs by resazurin dye based microdilution assay", "settings": "ATCC 25922, 24 h"}, "Klebsiella pneumoniae": {"tested_on": "Klebsiella pneumoniae", "experiment": "Bactericidal activity against carbapenemase positive Klebsiella pneumoniae BAA 1705 after 24 hrs by resazurin dye based microdilution assay", "settings": "BAA 1705, 24 h"}}}
{"smiles": "O=Cc1cccc(Nc2ccnc3cc(Cl)ccc23)c1", "values": [{"measurement": "MBC", "setting": "Staphylococcus aureus [1]", "result": 500, "unit": "µg/mL"}, {"measurement": "MBC", "setting": "Staphylococcus aureus [2]", "result": "> 1000", "unit": "µg/mL"}, {"measurement": "MBC", "setting": "Staphylococcus aureus [3]", "result": 500, "unit": "µg/mL"}, {"measurement": "MBC", "setting": "Escherichia coli", "result": 500, "unit": "µg/mL"}, {"measurement": "MBC", "setting": "Klebsiella pneumoniae", "result": "> 1000", "unit": "µg/mL"}]}
